Activity calls are given as the source filed them. The calls are words filed in the database; no cut-off is given here.
Assays:
[1] = Plasma concentration in Sprague-Dawley rat at 5 mg/kg after 8 hrs; type: ADME, organism-based; parameters: dose 5 mg/kg
In short: (§1)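 Rats dosed at 5 mg/kg: iv for AUC (µg·h/mL), clearance (L/h·kg) and Cmax (µg/mL); oral for bioavailability unless stated otherwise. Brain (µg/g) and plasma levels taken at 1 and 8 h. Mean of n = 3.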

[2] = Concentration in Sprague-Dawley rat brain at 30 mg/kg, ip after 8 hrs; type: ADME, organism-based; parameters: dose 30 mg/kg, route intraperitoneal; details: read-out: Ct
In short: (§2)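 Rats given 30 mg/kg ip. Brain (µg/g) and plasma levels measured at 1 and 8 h after dosing.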

[3] = Concentration in Sprague-Dawley rat brain at 5 mg/kg after 1 hr; type: ADME, organism-based; parameters: dose 5 mg/kg; details: read-out: Ct; in short: as §1
[4] = Oral bioavailability in Sprague-Dawley rat at 5 mg/kg; type: ADME, organism-based; details: in vivo; in short: as §1
[5] = biological target: Cannabinoid receptor 1 (Homo sapiens) (UniProt P21554); experiment: Inhibition of CB1 receptor at 10 uM
Chain of Cannabinoid receptor 1 (Homo sapiens) (P21554 whole entry): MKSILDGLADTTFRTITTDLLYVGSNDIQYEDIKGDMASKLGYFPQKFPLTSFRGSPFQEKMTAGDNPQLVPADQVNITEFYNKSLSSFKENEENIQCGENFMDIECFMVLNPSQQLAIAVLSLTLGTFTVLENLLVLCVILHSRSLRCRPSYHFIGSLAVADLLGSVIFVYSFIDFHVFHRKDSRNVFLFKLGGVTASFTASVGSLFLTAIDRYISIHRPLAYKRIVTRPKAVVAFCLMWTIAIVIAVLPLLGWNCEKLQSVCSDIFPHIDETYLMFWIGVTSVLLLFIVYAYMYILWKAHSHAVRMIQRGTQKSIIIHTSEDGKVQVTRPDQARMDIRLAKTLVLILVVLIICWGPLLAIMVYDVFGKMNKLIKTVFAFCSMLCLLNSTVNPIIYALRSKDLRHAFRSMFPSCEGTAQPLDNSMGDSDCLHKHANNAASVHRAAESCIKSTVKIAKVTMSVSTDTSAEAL

[6] = Plasma concentration in Sprague-Dawley rat at 30 mg/kg, ip after 1 hr; type: ADME, organism-based; parameters: dose 30 mg/kg, route intraperitoneal; in short: as §2
Rattus norvegicus [7] = experiment: Reduction in cumulative food intake in fasted Sprague-Dawley rat at 30 mg/kg, ip after 24 hrs; type: functional; parameters: scale not given: the % may be the effect or the level left; details: route intraperitoneal
In short: (§3)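 Single ip dose of 10 or 30 mg/kg to free-fed or 16 h (overnight) fasted Sprague-Dawley rats. Cumulative food intake recorded at 1 and 24 h after dosing. n = 10/group, mean ± SEM; ANOVA with post hoc Dunnett.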

Rattus norvegicus [8] = experiment: AUC in Sprague-Dawley rat at 5 mg/kg, ip; type: ADME, organism-based, Plasma; parameters: dose 5 mg/kg, route intraperitoneal; details: in vivo
Rattus norvegicus [9] = experiment: Reduction in cumulative food intake in free-fed Sprague-Dawley rat at 30 mg/kg, ip after 24 hrs; type: functional; parameters: scale not given: the % may be the effect or the level left; details: route intraperitoneal; in short: as §3
Rattus norvegicus [10] = experiment: Reduction in cumulative food intake in free-fed Sprague-Dawley rat at 10 mg/kg, ip after 1 hr; type: functional, organism-based; parameters: dose 10 mg/kg; in short: as §3
[11] = Plasma clearance in Sprague-Dawley rat at 5 mg/kg, iv
[12] = biological target: T1, 5-hydroxytryptamine receptor 2C (Homo sapiens, UniProt P28335); experiment: Inhibition of 5HT2C receptor
T1 sequence (P28335 whole entry): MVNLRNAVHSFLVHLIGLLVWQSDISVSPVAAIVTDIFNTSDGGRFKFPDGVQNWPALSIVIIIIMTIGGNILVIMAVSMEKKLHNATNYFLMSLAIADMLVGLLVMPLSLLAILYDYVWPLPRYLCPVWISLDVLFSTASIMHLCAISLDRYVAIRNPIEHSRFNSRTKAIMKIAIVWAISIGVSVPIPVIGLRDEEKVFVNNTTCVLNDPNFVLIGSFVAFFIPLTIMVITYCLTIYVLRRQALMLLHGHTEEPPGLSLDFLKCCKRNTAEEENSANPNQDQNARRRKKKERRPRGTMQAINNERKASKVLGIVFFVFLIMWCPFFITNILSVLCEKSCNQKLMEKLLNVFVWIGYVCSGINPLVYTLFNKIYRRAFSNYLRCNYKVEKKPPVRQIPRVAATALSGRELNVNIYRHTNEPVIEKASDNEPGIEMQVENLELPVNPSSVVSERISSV

[13] = Concentration in Sprague-Dawley rat brain at 5 mg/kg after 8 hrs; type: ADME, organism-based; parameters: dose 5 mg/kg; details: read-out: Ct; in short: as §1
[14] = biological target: Muscarinic acetylcholine receptor; experiment: Inhibition of muscarinic receptor; type: protein assay
Rattus norvegicus [15] = experiment: AUC in Sprague-Dawley rat at 5 mg/kg, iv; type: ADME, organism-based, Plasma; parameters: dose 5 mg/kg, route intravenous; details: in vivo; in short: as §1
Rattus norvegicus [16] = experiment: Decrease in body weight in Sprague-Dawley rat at 30 mg/kg, ip after 24 hrs; type: functional, organism-based; parameters: dose 30 mg/kg
In short: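 Free-fed Sprague-Dawley rats given a single ip dose (10 or 30 mg/kg); body weight taken 24 h after dosing. n = 10/group, mean ± SEM; ANOVA with post hoc Dunnett.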

[17] = Inhibition of histamine receptor
[18] = biological target: Melanin-concentrating hormone receptor (Homo sapiens, UniProt Q969V1+Q99705); experiment: Activity against MCH receptor in an intracellular calcium flux assay; type: functional, cell-based
[19] = Concentration in Sprague-Dawley rat brain at 30 mg/kg, ip after 1 hr; type: ADME, organism-based; parameters: dose 30 mg/kg, route intraperitoneal; details: read-out: Ct; in short: as §2
[20] = Plasma concentration in Sprague-Dawley rat at 30 mg/kg, ip after 8 hrs; type: ADME, organism-based; parameters: dose 30 mg/kg, route intraperitoneal; in short: as §2
Rattus norvegicus [21] = experiment: Reduction in cumulative food intake in free-fed Sprague-Dawley rat at 10 mg/kg, ip after 24 hrs; type: functional, organism-based; parameters: dose 10 mg/kg; in short: as §3
[22] = Cmax in Sprague-Dawley rat at 5 mg/kg, iv; type: ADME, organism-based; parameters: dose 5 mg/kg, route intravenous; details: in vivo; in short: as §1
[23] = biological target: Nociceptin/orphanin FQ receptor, ORL1 (Homo sapiens) (UniProt P41146); experiment: Inhibition of opioid like-1 receptor
Chain of Nociceptin/orphanin FQ receptor, ORL1 (Homo sapiens) (P41146 whole entry, looked up): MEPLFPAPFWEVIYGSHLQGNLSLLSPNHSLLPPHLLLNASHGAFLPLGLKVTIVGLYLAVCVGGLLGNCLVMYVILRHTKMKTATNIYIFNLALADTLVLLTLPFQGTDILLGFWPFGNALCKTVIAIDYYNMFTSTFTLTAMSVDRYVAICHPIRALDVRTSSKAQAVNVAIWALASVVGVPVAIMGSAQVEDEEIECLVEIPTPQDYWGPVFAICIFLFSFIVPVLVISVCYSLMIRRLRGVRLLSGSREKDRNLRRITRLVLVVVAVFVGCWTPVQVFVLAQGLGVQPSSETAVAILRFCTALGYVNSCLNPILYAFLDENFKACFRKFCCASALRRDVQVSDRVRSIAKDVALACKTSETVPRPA

Rattus norvegicus [24] = experiment: Bioavailability in Sprague-Dawley rat at 5 mg/kg, ip; type: ADME, organism-based; details: in vivo
[25] = Half life in Sprague-Dawley rat at 5 mg/kg, ip; type: ADME, organism-based; parameters: dose 5 mg/kg, route intraperitoneal; details: in vivo
Dopamine receptor = experiment: Inhibition of dopaminergic receptor; type: protein assay
[26] = biological target: T2, Growth hormone secretagogue receptor type 1 (Homo sapiens, UniProt Q92847); experiment: Antagonist activity at human GHS receptor by inhibition of ghrelin-induced intracellular calcium flux in CHOK cells; type: functional, cell-based
T2 sequence (Q92847 whole entry): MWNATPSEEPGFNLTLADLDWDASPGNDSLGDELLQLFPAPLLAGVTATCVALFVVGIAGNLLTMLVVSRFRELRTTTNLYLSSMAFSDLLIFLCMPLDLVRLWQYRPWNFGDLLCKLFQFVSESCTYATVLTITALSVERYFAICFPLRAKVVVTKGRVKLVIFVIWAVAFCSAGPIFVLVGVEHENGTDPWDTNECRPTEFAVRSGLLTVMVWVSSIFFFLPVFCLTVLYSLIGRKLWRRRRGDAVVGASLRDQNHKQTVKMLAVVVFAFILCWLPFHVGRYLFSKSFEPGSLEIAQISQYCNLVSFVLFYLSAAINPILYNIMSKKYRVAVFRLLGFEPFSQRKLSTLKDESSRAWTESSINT
In short: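 CHO-K cells stably expressing human GHS-R, grown in Ultra-CHO medium with 1% dialyzed FCS and 400 µg/mL G418, plated to confluency overnight. Loaded with Fluo-4 AM plus probenecid for 1-3 h in the dark at RT, then washed. On FLIPR (ex 488/em 520 nm), compound added first and read 3 min, then ghrelin added and read another 3 min. Duplicate or triplicate wells; sigmoidal fit for IC50.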

[27] = Plasma concentration in Sprague-Dawley rat at 5 mg/kg after 1 hr; type: ADME, organism-based; parameters: dose 5 mg/kg; in short: as §1
Rattus norvegicus [28] = experiment: Reduction in cumulative food intake in free-fed Sprague-Dawley rat at 30 mg/kg, ip after 1 hr; type: functional, organism-based; parameters: dose 30 mg/kg; in short: as §3
[29] = biological target: T2, Growth hormone secretagogue receptor type 1; experiment: Displacement of [125I]ghrelin from human GHS receptor expressed in CHOK cells; type: cell-based
In short: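 Membranes from CHO-K cells expressing human ghrelin receptor, prepared by sonication and a 60000g spin. Filtered onto PEI-soaked GF/C, washed cold, scintillation counted; percent inhibition, sigmoidal fit for IC50.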

Rattus norvegicus [30] = experiment: Reduction in cumulative food intake in fasted Sprague-Dawley rat at 10 mg/kg, ip after 24 hrs; type: functional, organism-based; parameters: dose 10 mg/kg; in short: as §3
[31] = Inhibition of adrenergic receptor
[32] = Cmax in Sprague-Dawley rat at 5 mg/kg, ip; type: ADME, organism-based; parameters: dose 5 mg/kg, route intraperitoneal; details: in vivo

For `Nc1nc(N)c(-c2ccc(NCc3ccc(Cl)cc3)cc2)c(COCc2ccccc2)n1`, the concentration at 8 h [1] was 30 ng/mL, the concentration at 8 h [2] was 140 ng/g and the concentration at 1 h [3] was 1070 ng/g. The bioavailability [4] was 5.5%, the inhibition [5] was -1% and the concentration at 1 h [6] was 500 ng/mL. The Activity (Rattus norvegicus [7]) was 24%, the AUC (Rattus norvegicus [8]) was 1140 ng·h/mL and the Activity (Rattus norvegicus [9]) was 29%. For the same compound, the Activity (Rattus norvegicus [10]) was “Dose-dependent effect”, the clearance [11] was 36.7 mL/min/kg and the IC50 [12] was > 33 µM. The concentration at 8 h [13] was 50 ng/g, the IC50 [14] was > 5.5 µM and the AUC (Rattus norvegicus [15]) was 120 ng·h/mL. The Activity (Rattus norvegicus [16]) was “Active”, the IC50 [17] was > 33 µM and the IC50 [18] was > 10 µM. The concentration at 1 h [19] was 330 ng/g, the concentration at 8 h [20] was 190 ng/mL and the Activity (Rattus norvegicus [21]) was “Dose-dependent effect”. The Cmax [22] was 54 ng/mL, the IC50 [23] was > 33 µM and the F (Rattus norvegicus [24]) was 68%. The half-life [25] was 3.9 h, the IC50 (Dopamine receptor) was > 33 µM and the IC50 [26] was 0.18 µM. The concentration at 1 h [27] was 350 ng/mL, the Activity (Rattus norvegicus [28]) was “Dose-dependent effect” and the IC50 [29] was 0.019 µM. The Activity (Rattus norvegicus [30]) was “Dose-dependent effect”, the IC50 [31] was > 33 µM and the Cmax [32] was 260 ng/mL.
